According to ChEMBL document CHEMBL1125560, “Synthesis and physicochemical properties of sulfamate derivatives as topical antiglaucoma agents” (J Med Chem, 1992):

Key:
[1] = Compound was evaluated for partition coefficient at pH 7.4 (CHCl3/buffer); conditions: octanol/water
[2] = molecular target: Carbonic anhydrase (Bos taurus, UniProt P00921+Q95323+P18915+Q3SZX4); assay: Bovine erythrocyte carbonic anhydrase inhibitory activity of the compound.
[3] = Solubility in water at pH 5.0; type: physicochemical
Method in brief: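 Not measured directly. Intrinsic solubility S0 comes from equilibrium solubility in pH 7.4 phosphate buffer (2–4 days, UV read-out). Solubility at pH 5 is then calculated as S = S0(1 + 10^(pKa1−pH) + 10^(pH−pKa2)), using the imidazole and sulfonamide pKa values.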

[4] = Intrinsic solubility of the compound; type: ADME; conditions: read-out: S
Method in brief: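 Compound equilibrated 2–4 days in pH 7.4 phosphate buffer in sealed rotating tubes, amount tripled if all dissolved. pH and concentration then measured: solution filtered (0.2 μm), diluted, concentration read by UV spectrum. Intrinsic solubility S0 derived from S = S0(1 + 10^(pKa1−pH) + 10^(pH−pKa2)).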

[5] = (§1) Partition coefficient at pH 7.4 between chloroform and water as a measure of lipid solubility.; type: ADME; conditions: read-out: pKa1
Method in brief: (§2)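 Drug dissolved in 0.05 M phosphate buffer, pH 7.4, and shaken with an equal volume of chloroform to equilibrium. Aqueous drug concentration found from carbonic anhydrase inhibitory activity of aqueous samples against a standard curve. Organic concentration obtained by difference. Reported as organic/aqueous concentration ratio.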

[6] = as §1
[7] = system: Oryctolagus cuniculus; assay: Compound was evaluated for decrease in intraocular pressure (IOP) (mmHg) at 1 hour postdosing to New Zealand white rabbits with 2% solubility; type: functional, Eye
Method in brief: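 New Zealand white rabbits, at least six per test, 2–10 experiments. Eyes given one drop of topical anesthetic (proparacaine) before tonometer IOP readings, taken before dosing and at 1 h intervals after. Drug at 2% in 0.5% hydroxyethylcellulose, 50 μL to one eye, vehicle to the other. Value is treated-eye minus control-eye IOP at 1 h, mean.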

[8] = Partition coefficient of the compound at pH 7.4 between chloroform and water as a measure of lipid solubility.; type: ADME; conditions: read-out: pKa2; method in brief: as §2

| Compound | Partition coefficient [1] | IC50 [2] [nM] | solubility [3] [µg/mL] | solubility [4] [µg/mL] | pKa [5] | pKa [6] | pKa [8] | IOP [7] [mmHg] |
| --- | --- | --- | --- | --- | --- | --- | --- | --- |
| Cl.NS(=O)(=O)OCCOc1cccc(-n2ccnc2)c1 | 2.2 | 69 | 1500 | 250 | 5.71 | 8.91 |  | 2.3 |
| CC(=O)Nc1nnc(S(N)(=O)=O)s1.Cl |  |  | < 710 |  |  |  |  | 0 |
| Cl.NS(=O)(=O)OCCOc1ccc(-n2ccnc2)cc1 | 1.5 | 23 | 7400 | 700 | 5.98 | 9.05 |  | 2.5 |
| Cl.NS(=O)(=O)Oc1cccc(-n2ccnc2)c1 | 0.28 | 42 | 38000 | 11000 | 5.4 | 9.05 |  | 1.5 |
| Cc1nccn1-c1cccc(OS(N)(=O)=O)c1.Cl | 0.18 | 50 | 100000 | 3300 | 6.47 | 7.99 |  | 0 |

Continued, in another order:

| Partition coefficient [1] | IC50 [2] [nM] | solubility [3] [µg/mL] | solubility [4] [µg/mL] | pKa [5] | pKa [6] | pKa [8] | Compound | IOP [7] [mmHg] |
| --- | --- | --- | --- | --- | --- | --- | --- | --- |
| 5.5 | 250 | 1600 | 120 | 6.09 |  | 9.22 | Cl.NS(=O)(=O)OCCCOc1ccc(-n2ccnc2)cc1 | 0 |
| 0.73 | 94 | 6300 | 470 | 6.09 | 8.08 |  | Cc1cn(-c2cccc(OS(N)(=O)=O)c2)cn1.Cl |  |
| 0.16 | 120 | 1000 | 230 | 5.54 | 8 |  | Cl.NS(=O)(=O)Oc1ccc(-n2ccnc2)cc1 | 1.3 |
| 1.1 | 77 | 114000 | 1400 | 6.9 |  | 8.99 | Cc1nccn1-c1cccc(OCCOS(N)(=O)=O)c1.Cl | 1.7 |
| 4.6 | 210 | 4900 | 220 | 6.34 | 8.96 |  | Cc1cn(-c2cccc(OCCOS(N)(=O)=O)c2)cn1.Cl |  |
